From PubChem BioAssay
Phagocyt inh = inhibitors of macrophage phagocytosis | J774A.1 macrophage IgG-bead phagocytosis, imaging | inhibition, % at 5 µM | 110,000 tested, 0.07% active | AID 1029;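 active means inhibition above the mean of the plate negative controls plus 5 SD, cut at about 13% in these data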;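 further: phagocytic index as fraction of beads internalized from green versus red external bead signal; plate controls were DMSO negative control for no effect and cytochalasin-D positive control for full effect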
Rev-RRE block = disrupts HIV-1 Rev binding to RRE RNA; P05866; Rev peptide-RRE RNA binding, FRET; inhibition, % at 8 µM; 97,000 tested, 0.79% active;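 active means inhibition above the screen-wide mean plus 3 SD, cut at about 35% in these data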;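 further: 0% = median DMSO wells and 100% = median Neomycin B control wells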
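Test system: Cy5-tagged RRE RNA duplex with fluorescein-tagged Rev peptide; Probe or stimulus: labelled Rev peptide; Schedule: 5 min preincubation and 15 min binding, 25 °C; Signal: FRET fluorescence readout; Evaluation: % inhibition from 671/540 nm acceptor-to-donor ratio, scaled between controls; Control set: DMSO and neomycin B.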
Pyk2 oligo antag = antagonists of human Pyk2 oligomerization. Q14289. Q293 cells, Pyk2 FERM NanoBiT luminescence; hits give low values. z-score (the deposit names both 25 µM and 10 µM). 99,000 tested, 0.83% active;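 active means Z-score of -3 or lower, scaled per plate to the spread of control and sample wells; inactive means z-score above -3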;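 further: negative z-score means lost luminescence so less FERM oligomerization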
hDAT+cocaine = modulates human dopamine transporter uptake under cocaine; B-score at 10 µM; 110,000 tested, 1.3% active; AID 449768; Q01959; LLC-PK1 hDAT cells, [14C]-dopamine uptake with cocaine IC80; actives deviate in either direction;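 active means Z score or B-score, a plate-position-corrected score, falls beyond the plate's 99.7% confidence bounds, in either direction; inactive means both scores lie inside the 99.7% bounds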;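 further: scored against the spread of the other compound wells on the same plate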
Cav32 inh = blocks human Cav3.2 T-type calcium channel | O95180 | Cav3.2-expressing cells, Fluo-4 calcium fluorescence FDSS; hits give low values | B-score at 10 µM | 100,000 tested, 4% active | AID 449739;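 active means single-dose well whose peak fluorescence ratio is a statistical outlier from its plate by either plate-standardised score or position-corrected B-score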
Measles CPE = protection of cells from measles virus; Measles virus-infected cells, CPE protection, absorbance; protection (pct of control), % at 4 µM; 140,000 tested, 1.5% active; in the data active means protection mostly above about 24%, no sharp cut-off; inactive means mostly below about 26%
* hit, by the source's call; / = not tested or not shown; [ ] = dose if it differs, or a comment. Shown are actives, neighbours in structure and some others; about 5.9% of the full set was active somewhere.

SMILES	Phagocyt inh	Rev-RRE block	Pyk2 oligo antag	hDAT+cocaine	Cav32 inh	Measles CPE
CN(C)c1ccnc(-n2cccc2/C=N/OCc2ccc(F)cc2Cl)c1C#N	-1.0	25.0	-0.84	0.00998	-5.36*	7.6
Cc1ccc(-c2nc(C#N)c(NCc3ccco3)o2)cc1	1.0	/	-0.51	-2.84*	-1.57	8.7
O=c1c(/C=N/Nc2ccccc2)c(Sc2nnnn2-c2ccccc2)nc2ccccn12	-1.2	73.0*[fluorescence artefact?]	-1.15	/	/	11.1
CC(C)NC(=O)c1ccc(C2SCC(=O)N2Cc2ccccc2)cc1 (configuration not stated)	/	-0.2	-0.54	1.61	0.795	8.6
CSc1n[nH]c(-c2sccc2OCc2ccc(C)cc2)n1	1.3	2.9	-0.05	2.84	-3.74*	5.8
O=C(CSc1nnc(Cc2cccs2)n1C1CCCCC1)N1CCCc2ccccc21	-0.9	-3.9	-1.85	2.23*	-7.17*	14.1
C(=C\c1ccccc1)/CSc1nnc(-c2ccccc2)n1Cc1ccco1	1.3	11.9	-2.24	-1.03	-5.81*	4.1
N#Cc1c(N)nc2c(c1-c1ccncc1)CCCCC2	1.0	5.0	0.27	0.225	0.619	3.7
CCOC(=O)c1ccc(NS(=O)(=O)c2ccc(SC)cc2)cc1	-0.3	8.6	-2.83	-0.981	-1.25	11.3
NC(=O)C1=C[C@H](C2CCCCC2)C[C@H](OCc2ccc(CO)cc2)O1	/	/	/	-0.603	0.651	/
O=C(NN1C(=O)C2C3CCC(O3)C2C1=O)c1ccco1 (configuration not stated)	-2.9	/	/	/	/	5.2
CCn1c2ccccc2c2cc(/C=N/NC(=O)c3ccccc3C)ccc21	12.7	/	-1.09	/	/	3.0
Cc1nn(Cc2c(F)c(F)c(F)c(F)c2F)c(C)c1NC(=O)c1ccc(COc2ccc(F)cc2)o1	/	2.4	-0.31	-0.281	-4.91*	2.3
CCc1ccc(OCc2nc(-c3ccccn3)no2)c(Br)c1	-0.6	13.0	-1.57	-0.917	-4.58*	1.1
Cc1ccc(NC(=O)Cn2cccc2C2=NC(c3ccccc3)CO2)cc1C (configuration not stated)	-1.6	/	-2.4	/	/	2.7
C[C@@H]1NC(=O)N[C@@H]1CCCCCC(=O)O	/	/	/	-0.324	-0.0479	/
O=C(CCN1C(=O)C2C3CC(C(Br)C3Br)C2C1=O)OCC(=O)c1ccccc1 (configuration not stated)	-13.1	/	/	/	/	26.7
CCOC(=O)COc1ccccc1/C=C\[N+](=O)[O-]	-10.3	/	/	/	/	1.7
Cc1cc(NC(=O)CSc2nc3ccccc3c(=O)n2Cc2ccccc2)no1	-0.3	7.5	-0.63	-8.15*	-0.0268	13.1
O=c1[nH]c(=O)n(C2CCCCCC2)c(O)c1C=NCc1ccc(F)cc1	-0.8	11.3	-1.67	0.114	-6.67*	16.1
Cc1ccc(-c2nc3ccccc3c(=O)n2Cc2ccccc2)cc1	/	/	/	/	/	6.0
Cc1nc(Cl)sc1C(=O)Nc1ccc(Cl)cc1	-4.4	/	/	/	/	12.6
CCCN(CCC)S(=O)(=O)c1ccc(NS(=O)(=O)c2ccc(F)cc2)cc1	-2.4	4.3	-1.63	-0.874	-3.9*	9.3
COc1ccc(N=c2sc3ccccc3n2C)cc1	-0.4	9.3	-0.75	-0.00887	-0.112	16.4
O=C(CSc1nnc(-c2cccs2)n1-c1cccc(Cl)c1)c1cccc2c1OCCO2	-0.3	7.4	-3.15*	0.453	-0.39	14.9
CC(=NC(C)C)C1=C(O)C(C)OC1=O (configuration not stated)	/	/	/	/	/	4.7
CCc1c(C)sc(NC(=O)c2ccco2)c1C(=O)N1CCCCC1	-3.8	7.3	0.46	-0.356	0.899	37.5*
Cc1nc2ccccc2nc1OCc1ccccc1	-9.0	/	/	/	/	15.5
COCCN1Cc2cccc(C(=O)Nc3cc(OC)ccc3OC)c2C1=O	0.4	/	1.05	/	/	2.6
